According to ChEMBL document CHEMBL1137484, “Design and synthesis of opioidmimetics containing 2',6'-dimethyl-L-tyrosine and a pyrazinone-ring platform” (Bioorg Med Chem Lett, 2007):

How the values were obtained:
Mu-type opioid receptor [1] = target: T1, Mu-type opioid receptor (Cavia porcellus, UniProt P97266); assay: Agonist activity at mu opioid receptor in guinea pig ileum assessed as inhibition of electrically-stimulated muscle contraction; format: functional, tissue-based
How it was run: (§1)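 Reference agonists run alongside: deltorphin II for delta in mouse vas deferens (MVD) and endomorphin 2 for mu in guinea pig ileum (GPI).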

[2] = target: Delta-type opioid receptor (Homo sapiens, UniProt P41143); assay: Displacement of [3H]deltorphin 2 from delta opioid receptor
Mu-type opioid receptor [3] = target: Mu-type opioid receptor (Homo sapiens, UniProt P35372); assay: Displacement of [3H]DAMGO from human mu opioid receptor
[4] = target: Mu-type opioid receptor (Cavia porcellus) (UniProt P97266); assay: Agonist activity at mu opioid receptor in guinea pig ileum assessed as inhibition of electrically-stimulated muscle contraction at 10 uM; format: functional, tissue-based
Homo sapiens = species: Homo sapiens; assay: Selectivity for human mu opioid receptor over human delta opioid receptor
[5] = target: T2, Delta-type opioid receptor (Mus musculus, UniProt P32300); assay: Agonist activity at delta opioid receptor in mouse vas deferens assessed as inhibition of electrically-stimulated muscle contraction; format: functional, tissue-based; how it was run: as §1
[6] = target: Delta-type opioid receptor (Mus musculus) (UniProt P32300); assay: Agonist activity at delta opioid receptor in mouse vas deferens assessed as inhibition of electrically-stimulated muscle contraction at 10 uM; format: functional, tissue-based
[7] = target: T2, Delta-type opioid receptor; assay: Antagonist activity at delta opioid receptor in mouse vas deferens; format: functional, tissue-based; settings: read-out: pA2 (converted)
How it was run: (§2)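 Antagonism given as pA2: the negative log of the antagonist concentration (M) that doubles the agonist concentration needed to restore the original response. The agonist was deltorphin II in MVD (delta) and endomorphin 2 in GPI (mu).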

Mu-type opioid receptor [8] = target: T1, Mu-type opioid receptor; assay: Antagonist activity at mu opioid receptor in guinea pig ileum; format: functional, tissue-based; settings: read-out: pA2 (converted); how it was run: as §2

T2 sequence (P32300 whole entry): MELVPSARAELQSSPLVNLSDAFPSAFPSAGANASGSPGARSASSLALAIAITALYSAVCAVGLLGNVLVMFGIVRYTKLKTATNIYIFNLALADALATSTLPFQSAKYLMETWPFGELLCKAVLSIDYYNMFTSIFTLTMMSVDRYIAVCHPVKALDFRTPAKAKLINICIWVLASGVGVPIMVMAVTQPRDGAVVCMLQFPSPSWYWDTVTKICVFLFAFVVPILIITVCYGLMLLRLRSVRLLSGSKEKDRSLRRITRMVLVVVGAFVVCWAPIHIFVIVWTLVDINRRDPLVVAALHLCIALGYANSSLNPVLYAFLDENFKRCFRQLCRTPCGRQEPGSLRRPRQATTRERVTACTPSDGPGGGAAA
Sequence of Delta-type opioid receptor (Mus musculus) (P32300 whole entry): as above
Sequence of Mu-type opioid receptor (Cavia porcellus) (P97266 whole entry): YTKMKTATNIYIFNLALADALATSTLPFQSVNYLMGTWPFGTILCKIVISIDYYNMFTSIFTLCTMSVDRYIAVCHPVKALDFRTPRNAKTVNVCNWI
T1 sequence (P97266 whole entry): as above
Sequence of Delta-type opioid receptor (Homo sapiens, UniProt P41143) (P41143 whole entry): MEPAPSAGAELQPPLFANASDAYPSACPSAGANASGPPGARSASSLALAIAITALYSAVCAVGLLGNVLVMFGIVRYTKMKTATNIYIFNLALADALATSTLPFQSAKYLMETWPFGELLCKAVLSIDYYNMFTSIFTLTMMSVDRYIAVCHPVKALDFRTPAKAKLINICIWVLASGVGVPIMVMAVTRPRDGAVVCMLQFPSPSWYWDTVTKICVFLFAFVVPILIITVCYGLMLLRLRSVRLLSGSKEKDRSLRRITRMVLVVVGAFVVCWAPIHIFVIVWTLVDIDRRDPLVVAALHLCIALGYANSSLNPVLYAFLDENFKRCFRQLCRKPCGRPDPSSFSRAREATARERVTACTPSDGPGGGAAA
Sequence of Mu-type opioid receptor (Homo sapiens, UniProt P35372) (P35372 whole entry): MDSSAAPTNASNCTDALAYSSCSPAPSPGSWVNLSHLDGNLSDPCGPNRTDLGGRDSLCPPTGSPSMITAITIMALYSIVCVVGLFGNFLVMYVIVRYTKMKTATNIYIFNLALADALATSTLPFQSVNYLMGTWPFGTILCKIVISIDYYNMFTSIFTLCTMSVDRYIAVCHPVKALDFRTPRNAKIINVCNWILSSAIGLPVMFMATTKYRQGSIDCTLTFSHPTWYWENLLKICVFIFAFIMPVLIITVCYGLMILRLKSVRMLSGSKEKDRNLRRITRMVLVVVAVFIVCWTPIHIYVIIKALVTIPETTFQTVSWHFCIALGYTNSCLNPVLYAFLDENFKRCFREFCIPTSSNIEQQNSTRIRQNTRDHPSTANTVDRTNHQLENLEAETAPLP

Structure (SMILES) | IC50 (Mu-type opioid receptor [1]) | Ki [2] | Ki (Mu-type opioid receptor [3]) | inhibition [4] | Ratio Ki (Homo sapiens) | IC50 [5] | inhibition [6] | Kb [7] | Kb (Mu-type opioid receptor [8])
Cc1cc(O)cc(C)c1C[C@H](N)C(=O)NCCCc1nc(C)c(C)[nH]c1=O | > 10000 nM | 269 nM | 8.88 nM | 22.7% | 30 | > 10000 nM | 31.1% | > 3160 nM | –
Cc1cc(O)cc(C)c1C[C@H](N)C(=O)NCCCCc1[nH]c(=O)cnc1C | > 10000 nM | 344 nM | 56.9 nM | 37.1% | 6 | > 10000 nM | 28.1% | > 3160 nM | > 1000 nM
Cc1cc(O)cc(C)c1C[C@H](N)C(=O)NCCCc1nc(C)c(CCc2ccccc2)[nH]c1=O | 5550 nM | 38.2 nM | 0.55 nM | – | 69 | > 10000 nM | 4.1% | 1350 nM | > 1000 nM
Cc1cc(O)cc(C)c1C[C@H](N)C(=O)NCCCCc1nc(C)c(C)[nH]c1=O | > 10000 nM | 77.7 nM | 4.23 nM | 35.1% | 18 | > 10000 nM | 26.2% | 2510 nM | 200 nM
Cc1cc(O)cc(C)c1C[C@H](N)C(=O)NCCCCc1[nH]c(=O)c(C)nc1C | > 10000 nM | 208 nM | 15.4 nM | 30.1% | 14 | > 10000 nM | 0% | 2340 nM | > 1000 nM
Cc1cc(O)cc(C)c1C[C@H](N)C(=O)NCCCCc1nc(C)c(Cc2ccccc2)[nH]c1=O | > 10000 nM | 8.6 nM | 0.42 nM | 39.5% | 20 | > 10000 nM | 19.9% | 589 nM | –
Cc1cc(O)cc(C)c1C[C@H](N)C(=O)NCCCc1nc(C)c(Cc2ccccc2)[nH]c1=O | > 10000 nM | 59.6 nM | 1 nM | 36.7% | 60 | > 10000 nM | 34.6% | 1230 nM | –
Cc1cc(O)cc(C)c1C[C@H](N)C(=O)NCCc1nc(C)c(C)[nH]c1=O | > 10000 nM | 93.1 nM | 76.5 nM | 45% | 1.2 | > 10000 nM | 25.2% | 1350 nM | –
Cc1cccc(C)c1Cc1[nH]c(=O)c(CCCCNC(=O)[C@@H](N)Cc2c(C)cc(O)cc2C)nc1C | 6270 nM | 5.3 nM | 0.66 nM | – | 8 | > 10000 nM | 6.4% | 245 nM | > 1000 nM
Cc1c[nH]c(=O)c(CCCCNC(=O)[C@@H](N)Cc2c(C)cc(O)cc2C)n1 | > 10000 nM | 73.8 nM | 0.62 nM | 47.6% | 119 | > 10000 nM | 25.7% | > 3160 nM | –
Cc1cc(O)cc(C)c1C[C@H](N)C(=O)NCc1nc(C)c(C)[nH]c1=O | > 10000 nM | 698 nM | 129 nM | 20.6% | 5.4 | > 10000 nM | 28.1% | 1480 nM | –
Cc1cc(O)cc(C)c1C[C@H](N)C(=O)NCCCCc1nc(C)c(CCc2ccccc2)[nH]c1=O | 15.9 nM | 55.9 nM | 0.125 nM | – | 447 | > 10000 nM | 12.8% | 447 nM | –
